Columns and labels:
[1] = Cytotoxicity against MDCK cells after 24 hrs by MTT assay; type: cell-based, Canis lupus familiaris; settings: dog
Method in brief: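 MDCK cells grown 24 h at 36 °C, 5% CO2 to confluence. Threefold dilutions in MEM added for 24 h. Cells washed twice with saline, then MTT in MEM for 1 h at 36 °C. Formazan dissolved in DMSO, OD read at 540 nm. CC50 (50% cell death) from four-parameter logistic fit.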

[2] = Selectivity index, ratio of CC50 for MDCK cells to IC50 for Influenza A virus (A/Puerto Rico/8/34(H1N1)) […] infected in MDCK cells; type: toxicity, cell-based; settings: dog, read-out: Ratio CC50/IC50
Method in brief: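 SI computed as CC50/IC50. CC50 from the MTT assay on MDCK cells (24 h). IC50 is the concentration halving A/PR/8/34 (H1N1) titer in MDCK cells, measured by hemagglutination.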

COc1ccc(N2CCN=C2c2ccc(C3=NCCN3c3ccc(OC)cc3)cc2)cc1
CC50 at 24 h [1]: 361 µM | selectivity ratio [2]: 23

Fc1ccc(N2CCN=C2c2ccc(C3=NCCN3c3ccc(F)cc3)cc2)cc1
CC50 at 24 h [1]: 144 µM | selectivity ratio [2]: 12

FC(F)(F)c1ccc(N2CCN=C2c2ccc(C3=NCCN3c3ccc(C(F)(F)F)cn3)cc2)nc1
CC50 at 24 h [1]: 455 µM | selectivity ratio [2]: 4

c1ccc(N2CCN=C2c2ccc(C3=NCCN3c3ccccc3)cc2)cc1
CC50 at 24 h [1]: > 817 µM | selectivity ratio [2]: > 11

c1cncc(N2CCN=C2c2ccc(C3=NCCN3c3cccnc3)cc2)c1
CC50 at 24 h [1]: > 813 µM | selectivity ratio [2]: > 12

c1ccc(N2CCN=C2c2ccc(C3=NCCN3c3ccccn3)cc2)nc1
CC50 at 24 h [1]: 127 µM | selectivity ratio [2]: 4

c1cnc(N2CCN=C2c2ccc(C3=NCCN3c3cnccn3)cc2)cn1
CC50 at 24 h [1]: > 809 µM

Clc1ccc(N2CCN=C2c2ccc(C3=NCCN3c3ccc(Cl)cc3)cc2)cc1
CC50 at 24 h [1]: 9 µM | selectivity ratio [2]: 2

c1ccc(N2CCN=C2c2ccc(C3=NCCN3)cc2)cc1
CC50 at 24 h [1]: > 1030 µM | selectivity ratio [2]: > 34

COc1ccc(N2CCN=C2c2ccc(C3=NCCN3)cc2)cc1
CC50 at 24 h [1]: 224 µM | selectivity ratio [2]: 5

Fc1ccc(N2CCN=C2c2ccc(C3=NCCN3)cc2)cc1
CC50 at 24 h [1]: > 971 µM | selectivity ratio [2]: > 15

CC(N)C12CC3CC(CC(C3)C1)C2 (stereo not drawn) [RIMANTADINE]
CC50 at 24 h [1]: 62 µM | selectivity ratio [2]: 6

— ChEMBL document CHEMBL4325883, “Non-chelating p-phenylidene-linked bis-imidazoline analogs of known influenza virus endonuclease inhibitors: Synthesis and anti-influenza activity” (Eur J Med Chem, 2019)
